Measured values: ChEMBL document CHEMBL2029254, “Use of libraries to access new chemical space: applications to CRTH2” (Bioorg Med Chem Lett, 2012)

Assays:
[1] = target: T1, Prostaglandin D2 receptor 2 (Homo sapiens, UniProt Q9Y5Y4); assay: Displacement of [3H]PGD2 from human CRTH2 receptor expressed in CHO cell membrane after 120 mins by scintillation counting; format: cell membranes
T1 sequence (Q9Y5Y4 whole entry): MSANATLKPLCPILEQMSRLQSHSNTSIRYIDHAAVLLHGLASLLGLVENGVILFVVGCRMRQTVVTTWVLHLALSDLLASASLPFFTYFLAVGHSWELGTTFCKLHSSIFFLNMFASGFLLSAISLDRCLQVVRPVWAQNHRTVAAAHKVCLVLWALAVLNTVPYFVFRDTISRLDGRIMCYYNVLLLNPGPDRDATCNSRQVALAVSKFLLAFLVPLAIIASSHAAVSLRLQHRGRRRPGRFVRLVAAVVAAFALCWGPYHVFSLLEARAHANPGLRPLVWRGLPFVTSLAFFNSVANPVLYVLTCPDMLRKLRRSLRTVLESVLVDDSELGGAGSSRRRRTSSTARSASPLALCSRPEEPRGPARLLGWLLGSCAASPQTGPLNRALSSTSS
Method in brief: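 Ki derived from the displacement IC50 by the Cheng–Prusoff relationship, using the KD and radioligand concentration supplied by the analyser. Values are geometric means of three or more independent determinations.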

[2] = target: T2, Prostaglandin D2 receptor 2 (Homo sapiens) (UniProt Q9Y5Y4); assay: Displacement of [3H]PGD2 from human CRTH2 receptor expressed in CHO cell membrane at 2.8 uM after 120 mins by scintillation counting; format: cell membranes
T2 sequence (whole entry): T1 sequence (Q9Y5Y4 whole entry)

| Structure (SMILES) | Ki [1] [µM] | inhibition [2] [%] |
| --- | --- | --- |
| CCc1nn(Cc2cc(Cl)ccc2Cl)c(CC)c1CC(=O)O | 0.623 | > 40 |
| CCc1nn(Cc2cccc(Br)c2)c(CC)c1CC(=O)O | 0.563 | > 40 |
| O=C(O)Cn1cnc2c1CCN(C(=O)c1csc(-c3ccccc3)n1)C2 | 0.752 | > 40 |
| CCCNC(=O)c1ccccc1OCc1cccc(C)c1OCC(=O)O | 0.333 | > 40 |
| CCc1nn(CC(=O)O)c(CC)c1Cc1ccc2ccccc2c1 | 0.631 | > 40 |
| CCc1nn(Cc2ccc3ccccc3c2)c(CC)c1CC(=O)O | 0.574 | > 40 |

Now from value to compound:

| Ki [1] [µM] | inhibition [2] [%] | Structure (SMILES) |
| --- | --- | --- |
| 0.492 | > 40 | Cc1ccc2cccc(OCc3ccccc3OCC(=O)O)c2n1 |
| 0.247 | > 40 | O=C(O)COc1ccccc1COc1ccc(Cl)cc1-c1ccno1 |
| 0.52 | > 40 | Cc1ccc(Cl)cc1OCc1ccccc1OCC(=O)O |
| 0.591 | > 40 | O=C(O)COc1ccccc1COc1ccc(F)cc1C1CC1 |
